Results from ChEMBL document CHEMBL4513216, “Probing the Open Global Health Chemical Diversity Library for Multistage-Active Starting Points for Next-Generation Antimalarials” (ACS Infect Dis, 2020).

Test: Toxicity liver stage against HepG2, at 10uM
Format: cell-based
Design: test concentration 10 uM, cell line HepG2-A16-CD81EGFP
Details: human, HepG2-A16-CD81EGFP cells; read-out: INHIBITION
Summary of the method: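 Uninfected HepG2-A16-CD81EGFP cells, 3 × 10^3 per well, 1536-well, plated on prespotted compound at 10 μM final, parasite-free screening media added to match infected plates; puromycin 10 μM positive, DMSO 0.5% negative; run in parallel with 48 h PbLuc assay at 37 °C, 5% CO2; viability by CellTiter-Glo luminescence, normalized to controls.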

SMILES	cytotoxicity at 10 µM
CC(C)CNC[C@H]1O[C@H](Cc2cc(-c3ccccn3)on2)CC[C@@H]1O	-0.238%
CC(C)(C)CC(=O)N1CC[C@H]2CC(=O)N(CCc3c[nH]cn3)CC[C@H]2C1	-3.97%
O=C(CNC(=O)N1CCc2c([nH]c3ccc(Cl)cc23)C1)NCCCO	5.36%
CCC(=O)NCC(Cc1cccc(F)c1)n1cccc1 (stereo not drawn)	-0.765%
CN1CC[C@]2(CN(C(=O)[C@H]3CCCO3)C[C@H]2c2ccccc2)C1=O	8.49%
CN1C[C@@H]2COC[C@]2(C(=O)NCc2cccs2)C1	9.22%
c1cncc(COCC2CN(Cc3ccsc3)Cc3ccnn3C2)c1 (stereo not drawn)	-140%
O=C(NCC1CC1)c1cc2c(s1)CCN2C(=O)c1ccc(F)cc1	2.55%
CN(Cc1cccnc1)Cc1cn2c(n1)CN(C1CCOCC1)CC2	8.94%
CC(C)NC(=O)C1CCN(c2nc3nc[nH]c(=O)c3s2)CC1	-3.79%
Cc1nn(C)c(=O)c2nn(-c3ccc(F)cc3)c(C)c12	-0.839%
CNC(=O)[C@H]1C[C@@H]2CN(C(=O)c3ccco3)C[C@@H]2N1S(C)(=O)=O	-10.2%
O=C(O)CCCC(=O)Nc1cnn(COc2ccc(F)cc2Cl)c1	8.69%
c1cnc(-c2nn3c(CN4CCOCC4)nnc3s2)cn1	7.74%
NC(=O)c1c[nH]nc1NCc1ccc2c(c1)OCO2	-2.9%
Cc1cc(C)nc(N2CCC(c3cccc(CCC(=O)O)n3)CC2)n1	0.343%
O=S1(=O)NC(C2CCCN(S(=O)(=O)N3CCCC3)C2)=Nc2ccccc21 (stereo not drawn)	2.17%
COCCN1CCC1c1cc(NC2CCCC2)nc(C)n1 (stereo not drawn)	0.994%
Cc1cc(Oc2ccccc2C)nc(C2CCCN2)n1 (stereo not drawn)	1.22%
CC(=O)N1CCC(c2[nH]ncc2S(C)(=O)=O)CC1	0.752%
CN1CCC(c2cccc(-c3cccc(C(=O)O)c3)n2)CC1	-6.55%
CCOCC(=O)N1C[C@@H](O)[C@H](NC(C)=O)C1	-4.48%
Cc1cccc2nc(C(=O)N3CCCC[C@]4(C)NC(=O)CCC[C@H]34)cn12	-1.85%

SMILES	cytotoxicity at 10 µM
O=C(NCCO)C1CN(c2cncnc2)CCO1 (stereo not drawn)	-29.9%
COc1cccc(CC(=O)N2CCCC2c2nc(C)c(F)c(O)n2)c1 (stereo not drawn)	-21.6%
CC(C)N1CCC(Cc2cc(-c3cc(F)ccc3C(=O)O)ncn2)C1 (stereo not drawn)	7.49%
CNc1cc(CNC(=O)c2ccncc2)nc(-c2ccncc2)n1	-7.16%
NCCCC(=O)N1CCC2(CC1)CN(C(=O)c1ccc(Cl)cc1)CCO2	6.83%
NC(=O)c1cccc(CS(=O)(=O)CC(O)Cn2cccn2)c1 (stereo not drawn)	-2.45%
CCC(CO)NC(=O)Nc1cc(F)ccc1SCC(F)F (stereo not drawn)	12.6%
CCn1nnnc1-c1cccc(NC(=O)CCOC(C)C)c1	-9.8%
O=C(Cn1cnnn1)NC(c1ccccc1)c1ccc2c(c1)CCCO2 (stereo not drawn)	-1.47%
Cc1ccc(C2CSCCN2C(=O)c2ccccn2)cc1 (stereo not drawn)	2.04%
CC1(C)COCCN1C(=O)CCc1nc(-c2ccncc2)no1	-6.61%
CCOc1ccc(NC(=O)c2scnc2CC)cc1CO	-9.48%
Cc1cc(NC(=O)CN2CCOC(CN(C)C)C2)n(C)n1 (stereo not drawn)	0.894%
CC1CCC(O)(CSc2nnnn2C)CC1 (stereo not drawn)	-8.03%
CC1CCC(N2CCC(NS(=O)(=O)CCOC(C)C)CC2)CC1 (stereo not drawn)	-0.45%
CN(Cc1ncnn1C)C1CCN(c2sccc2C#N)C1=O (stereo not drawn)	10.2%
Cc1nnc(NC(=O)NCCN(C(=O)OC(C)(C)C)C2CC2)s1	5.53%
COc1ccc(CN2CC(n3cccn3)C2)cc1F	-0.483%
CCOc1cccc2c1OCC(C(=O)NC(C)Cn1cccn1)=C2 (stereo not drawn)	-1.18%
CN(C)S(=O)(=O)c1ccc(=O)n(CC2CCCCO2)c1 (stereo not drawn)	-8.58%
CCn1cnnc1CNC(=O)N1CCOC(c2ccc(F)cc2)C1 (stereo not drawn)	5.53%
COCCN1CCC(CNC(=O)c2ccnc(-n3ccnc3)c2)CC1	-1.63%
Cc1ccoc1C(=O)NCCS(=O)(=O)N1CCSCC1	-2.65%

SMILES	cytotoxicity at 10 µM
N#Cc1csc(CNCCOc2ccc(Cl)cn2)c1	-5.59%
CN(C)Cc1ccc(NC(=O)c2nccn3ccnc23)cc1	-2.6%
COCCNS(=O)(=O)c1ccc(Cl)c(C(=O)N(C)Cc2sccc2C)c1	-7.53%
Oc1cccc(CNC2CCN(CCc3ccncc3)CC2)c1	-1.56%
COC(=O)NCC(=O)NCC(C)(C)c1cccc(C(F)(F)F)c1	-3.36%
O=C(c1cccnc1O)N(Cc1cccs1)CC1CCCO1 (stereo not drawn)	-11.5%
CS(=O)(=O)NCC1CCCN(C(=O)Nc2ccccc2F)C1 (stereo not drawn)	-145%
CCCN(CC(F)F)C(=O)CCc1c(C)nc2cc(O)nn2c1C	-147%
O=C(CNC(=O)Nc1c(F)cc(F)cc1-c1ccccc1)NC1CC1	-13.5%
COCCS(=O)(=O)NC(C)c1ccccc1Br (stereo not drawn)	1.02%
CCN(C(=O)NCc1ncc(C)c(OC)c1C)C(C)c1cccnc1 (stereo not drawn)	1.84%
Cc1cc(S(=O)(=O)Nc2onc(C)c2C)c(C)s1	-4.96%
CC(=O)NCCNC(=O)NCc1ccc(Br)cc1Cl	5.19%
CC(c1ccccc1)N1CCC(NC(=O)CCc2ccsc2)CC1 (stereo not drawn)	0.91%
Cc1n[nH]cc1CNC1(Cc2ccc(Br)cc2)CCCCC1	14.1%
Cc1ccc(CCC(=O)N(C)CCN2CCOCC2)c(C)c1	-4.51%
Cc1ccc(CC2CCCN2CC(=O)NCc2cccnc2)cc1 (stereo not drawn)	-3.83%
CS(=O)(=O)N[C@@H]1CCN(Cc2ccncc2)[C@H]1Cc1cccnc1	-79.7%
COCCC(=O)N1CCC2(CN(Cc3cccc(F)c3)C2)C1	-74%
CNc1ncc(-c2ccc(NC(=O)[C@@H]3CCCCN3)cc2)cn1	-7.66%
CN1CCN(CC2CC2)C(=O)c2cnc(N3CCC(CO)CC3)nc21	-3.14%
CC(=O)NC1CCN(c2nc(C)nc3c2c(C)nn3C)C1 (stereo not drawn)	8.32%
COCCN1CCC(CN(CC2CCCO2)C(=O)Cc2cccs2)CC1 (stereo not drawn)	-0.894%

SMILES	cytotoxicity at 10 µM
Cc1ccccc1C1CCN(CCn2cc(-c3nccs3)nn2)C1 (stereo not drawn)	-1.29%
CN(Cc1nc(C2CC2)no1)C(=O)CN1CC(c2ccccc2)CC1=O (stereo not drawn)	2.11%
CSc1ccccc1-n1ccnc1-c1cn(C2CCNCC2)nn1	-0.67%
COCc1ncn(Cc2nc(-c3ccc(OC)c(OC)c3)oc2C)n1	-4.77%
CC(Cc1ccc2c(c1)OCO2)c1cn(CCc2c[nH]cn2)nn1 (stereo not drawn)	8.66%
CN(C)C[C@@H]1CN(C(=O)c2cc(S(N)(=O)=O)ccc2F)C[C@@H]1CO	4.83%
CC(C)Cc1ncc2c(n1)CN(c1nccc(NC(C)C)n1)C2	-10.7%
Cc1cc(C)n(CC(C)NCCN2CCc3ccccc32)n1 (stereo not drawn)	-7.73%
COc1ccc2c(c1)CC(C(=O)N(C)Cc1noc3c1CCCC3)CO2 (stereo not drawn)	-0.551%
CSc1nccc(NCC2CNCCO2)n1 (stereo not drawn)	2.56%
CCc1cc(NCCNC(C)=O)nc(N2CCOCC2)n1	2.38%
O=C(O)c1ccnc(-c2ccnc(N3CCCCCC3)n2)c1	-10%
CCN1CC2(CCN(CC3COCCO3)CC2)OC1=O (stereo not drawn)	-4.15%
O=C1CCCCN1Cc1cccc(OC(F)F)c1	3.17%
CC(=O)N1CCCN(c2nccc(-c3cn(C)nc3C)n2)CC1	22.3%
CCOc1ccc(Cl)c(C(=O)N2CCN(CC(C)(C)O)CC2)n1	-5.72%
CC(C)c1nn(C)c(N(C)C)c1CNCc1cccc2c1OCO2	-4.66%
COc1ccnc(N2CCN(CC(O)CN3CCOCC3)CC2)n1 (stereo not drawn)	-3.44%
Cc1nccn1C1CCCN(C(=O)c2ccc3cc[nH]c3c2)C1 (stereo not drawn)	-9.69%
CN(Cc1cnccn1)S(=O)(=O)N1CCCC1c1ccco1 (stereo not drawn)	-15.6%
O=C(CCn1cccn1)N1CCSCC1	-5.92%
COc1cccc(-n2nnc(C(=O)N3CCN(C(C)=O)CC3)c2C)c1	-13.2%
Cn1ccnc1CN1CCN(CC(O)c2ccccc2)CC1 (stereo not drawn)	-11.4%

SMILES	cytotoxicity at 10 µM
Cc1nc(C)n(CC2CCCCN2CCc2ccncc2)n1 (stereo not drawn)	-6.3%
Cc1cc(C)n(CC2CCCN2CCS(C)(=O)=O)n1 (stereo not drawn)	-3.95%
Cc1nc2ccccc2c(=O)n1CCCC(=O)N1CCNC(=O)CC1	-11.8%
CCC1CN(CC(=O)N2CCN(C(C)=O)CC2)CCN1CCOC (stereo not drawn)	-7.58%
Cc1ncsc1C(=O)NCCSCCCO	-11.3%
CC(=O)NC1CCCN(C(=O)Nc2cnc3c(cnn3C(C)C)c2)C1 (stereo not drawn)	-4.67%
Cc1nc(C2CCCN2CCCNS(C)(=O)=O)no1 (stereo not drawn)	-8.6%
CC(C)Oc1ncccc1CNC(=O)C1CCCN(C(=O)C2CC2)C1 (stereo not drawn)	-8.57%
Cc1cnn(CC2CCCN2Cc2nnsc2Cl)c1 (stereo not drawn)	-8.72%
O=C(CCc1nccs1)N1CCN(c2ccccc2F)CC1	-9.42%
COCCC(=O)N1CCC2(CCN(Cc3ccc(C)cc3)CC2)C1	-74.4%
c1cnc2c(c1)CN(C1CCOC1)CCN2CC1CC1 (stereo not drawn)	4.92%
CN(C)C[C@]12COC[C@H]1CN(Cc1ccc3ccccc3n1)C2	6.77%
CN(Cc1ccncc1)C1COC2(CCN(Cc3cccs3)CC2)C1 (stereo not drawn)	-0.931%
O=C(c1cscn1)N1C[C@H]2CCCC(OCc3cccnc3)[C@H]2C1 (stereo partly drawn)	-6.61%
O=C(Nc1ccccc1)C1CN(CC2CC2)CC12CCOCC2 (stereo not drawn)	-6.36%
Cc1c(F)cccc1S(=O)(=O)NCCN	1.99%
CC[C@@H]1N(CC2CC2)CCC[C@]12CCC(=O)N2CCOC	-5.15%
CCn1cc(CN2C[C@@H]3CC[C@H]2CN(C(=O)C2CCC2)C3)cn1	3.5%
Cc1nnsc1C(=O)N1C[C@@H]2CC[C@H]1CN(c1cnccn1)C2	9.88%
Nc1ncnc2[nH]c(N3CCCCC3)nc12	-1.43%
